ARFGAP1 inhibitor = rat ARFGAP1 inhibition. AID 651572. 360,000 tested, 0.26% active. inhibition, % at 16.5 µM. Arfgap1-stimulated ARF1 GTP hydrolysis, GDP FP detection. Q62848;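 active = inhibition above a per-plate limit, mean inhibition of low control wells plus 3 SD, cut at about 25% in these data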;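 note: 0% = DMSO wells with enzyme and 100% = wells lacking Arfgap1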
Target sequence (Q62848 1-136 limits assumed): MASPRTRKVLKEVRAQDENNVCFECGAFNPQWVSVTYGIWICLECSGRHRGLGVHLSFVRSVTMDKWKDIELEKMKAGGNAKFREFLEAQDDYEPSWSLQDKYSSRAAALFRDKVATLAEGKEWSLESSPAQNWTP
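Material: rat Arfgap1 catalytic domain, aa 1-136; also added: human ARF1(Δ1-17)-GTP substrate; compound dosing: one concentration, 16.5 µM, DMSO 1.26%; incubation: GTP hydrolysis reaction 2 h at 25 °C; measured by: Tracer-displacement fluorescence polarization with EDTA stop, 620/688 nm; evaluation: % inhibition from polarization; repeats: one replicate per compound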
LEDGF integ inh = blocks HIV-1 LEDGF/p75-dependent DNA integration; TR-FRET IN-LEDGF/p75 DNA integration, Eu/Cy5; 370,000 tested, 0.64% active; inhibition, % at 3.7 µM;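 active = inhibition above the screen-wide mean plus 3 SD, cut at about 13% in these data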;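 note: signal is the Cy5 over europium emission ratio at 671 and 618 nm; 0% = plate median of compound wells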
CASP6 VEID inh = caspase-6 (human) enzyme inhibition. P55212. purified caspase-6, Z-VEID-R110 cleavage fluorescence. inhibition, % at 12.5 µM. 350,000 tested, 0.53% active;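 active = mean inhibition across replicates at least about 35%, with every replicate also reaching that limit, limit read from the data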;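 note: 0% = median of neutral control wells and 100% = no fluorescence left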
TDP2 absorb = TDP2 (human) inhibition, absorbance primary screen | O95551 | recombinant TDP2, T5PNP hydrolysis, p-nitrophenol absorbance 415 nm | inhibition, % at 12.8 µM | 370,000 tested, 0.34% active | AID 720702;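 active = inhibition above the mean of all tested compounds plus 3 SD, set per campaign, cut at about 25% in these data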;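 note: 0% = DMSO with enzyme and 100% = buffer with substrate but no TDP2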
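Test system: Human TDP2 enzyme | Reagent: 5 mM T5PNP | Compound dosing: 12.8 µM single point, 1% DMSO | Incubation: Enzyme reaction with compound for 2 h at 37 °C | Technique: p-Nitrophenol epi absorbance | Read-out: % inhibition relative to enzyme-containing and enzyme-free wells | Benchmarks: High control without enzyme, low control DMSO plus TDP2 | Replicates: Singlicate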
ASAP1 GAP inh = ASAP1 ArfGAP inhibition. 360,000 tested, 0.19% active. AID 624377. inhibition, % at 16.5 µM. ASAP1-stimulated ARF1 GTP hydrolysis, GDP FP detection;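 note: 0% = vehicle with enzyme and substrate and 100% = no enzyme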
Target sequence (Q9ULH1 325-724 limits assumed): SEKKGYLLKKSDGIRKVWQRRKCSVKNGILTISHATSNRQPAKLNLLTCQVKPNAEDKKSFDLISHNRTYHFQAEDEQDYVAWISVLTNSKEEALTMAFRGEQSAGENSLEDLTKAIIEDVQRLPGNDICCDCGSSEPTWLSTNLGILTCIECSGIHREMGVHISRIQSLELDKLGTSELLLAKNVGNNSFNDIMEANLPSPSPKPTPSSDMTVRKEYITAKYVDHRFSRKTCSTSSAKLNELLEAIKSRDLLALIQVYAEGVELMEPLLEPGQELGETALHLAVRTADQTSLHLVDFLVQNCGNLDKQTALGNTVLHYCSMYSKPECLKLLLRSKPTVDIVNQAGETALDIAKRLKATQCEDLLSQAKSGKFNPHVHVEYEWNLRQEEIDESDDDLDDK
TDP2 inh conf = confirmation of human TDP2 inhibitors; shares compounds with TDP2 absorb; recombinant human TDP2, absorbance read-out; inhibition, % at 12.8 µM; 1,100 tested, 22% active; AID 743263;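 note: 0% = vehicle with enzyme and 100% = no enzyme buffer only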
Active calls of the source: *; / = no result given. Rows were chosen to be rich in hits. Some 1.3% of all compounds tested hit in one or more screens of this group. Cut-off read from the data, not from the text of the source, unless noted: active = inhibition above about 25%; inactive = the rest.

SMILES | ARFGAP1 inhibitor | LEDGF integ inh | CASP6 VEID inh | TDP2 absorb | ASAP1 GAP inh | TDP2 inh conf
O=C(NN=c1c(=O)c2ccccc2c1=O)c1ccccc1 | 5 | 9 | / | 57* | 13 | 78*
CC[C@H](C)[C@H](NC(N)=O)C(=O)NCCc1ccc(OC)c(OC)c1 | -1 | -1 | -2 | 25* | 11 | 11
CCOC(=O)C(=O)C1=CN(Cc2ccccc2)C=C(C#N)C1 | 5 | -1 | -2 | 27* | -4 | 11
COc1cc(C(CC(=O)Nc2ncccc2C)N2Cc3ccccc3C2=O)cc(OC)c1OC (stereo unspecified) | 5 | 1 | 0 | 26* | -4 | -3
O=C(NCC(=O)N1CCN(C(=O)c2ccco2)CC1)c1ccc(Br)cc1 | 2 | 3 | 2 | 25* | -1 | -4
CCOC(=O)C1CCCN(C(=O)c2cc3c(=O)n(C)c4ccccc4c3n2C)C1 (stereo unspecified) | 7 | -1 | -1 | 41* | 4 | 12
COc1cc(C(=S)N2CCCCC2)ccc1OCC(=O)Nc1ccc(F)cc1 | 2 | 2 | 3 | 51* | -4 | -4
Cn1[nH]c(CSc2ccc(Cl)cc2)cc1=O | 0 | 6 | 6 | 48* | 7 | 3
Cc1ccc(NC(=O)CSCc2cc(=O)n3ccsc3n2)c(C)c1 | 1 | 0 | -4 | 33* | -3 | 6
COc1ccc(CCN2C(=O)NC(NC(=O)CCc3ccccc3)(C(F)(F)F)C2=O)cc1OC (stereo unspecified) | -1 | -2 | -1 | -12 | -12 | /
CC1=NN(CCC#N)C(=O)/C1=C/c1ccc(N(C)C)cc1 | -6 | -3 | -3 | 42* | -7 | -4
O=C(C[C@H]1C=C[C@H](NC(=O)c2ccccc2)[C@@H](CO)O1)NCCc1ccncc1 | / | / | -5 | / | / | /
CN(C)c1ccc2c(c1)[C@@H]1C[C@H](CC(=O)NCCN3CCCCC3)O[C@@H](CO)[C@@H]1O2 | / | / | -78 | / | / | /
CC[C@@H](C)C(NC(=O)OC(C)(C)C)c1cn([C@@H](CCC(=O)OC(C)(C)C)C(=O)N2CCN(C(=O)OC(C)(C)C)CC2)nn1 (stereo partly specified) | -7 | 0 | 0 | -11 | 11 | /
O=C(NCC1CCCO1)c1cccnc1Nc1ccccc1F (stereo unspecified) | 10 | -1 | / | 40* | -1 | 6
CN(C)C(=O)c1cccc(-c2cnc3c(NC=O)cc(-c4ccccc4N(C)C)cn23)c1 | 8 | 5 | 2 | 29* | 23 | 17
Cc1onc(-c2ccccc2)c1C(=O)NCc1ccco1 | 3 | 4 | / | 6 | 7 | /
O=C(C[C@@H]1CC[C@H]2[C@@H](COC[C@H](O)CN2Cc2ccccc2F)O1)N[C@@H]1CCN(Cc2ccccc2)C1 | / | / | 1 | / | / | /
CCN(CC)C(=O)Cn1nc(-c2ccccc2O)nc1SCC(=O)Nc1ccc(OC)cc1 | -10 | 0 | 1 | -1 | 0 | /
CCCCN(C(=O)c1cccc(S(=O)(=O)N2CCCC2)c1)c1c(N)n(CCC)c(=O)[nH]c1=O | 0 | 2 | 2 | -7 | 5 | /
O=C(Nc1ccccc1)Nc1ncc([N+](=O)[O-])s1 | 0 | -8 | 7 | -13 | 7 | /
COc1cc2c(=O)n(CCC(=O)NCC3CCCO3)c(=O)n(CC(=O)Nc3ccc(F)cc3)c2cc1OC (stereo unspecified) | 9 | 2 | 1 | 24* | 8 | -7
COC(=O)[C@]1(C)N[C@H](CN(C)C(=O)Nc2ccc(OC)cc2)[C@@H]2C(=O)N(C)C(=O)[C@@H]21 | 7 | -2 | 0 | 48* | 2 | 6
COc1cc2c3nnc(-c4ccccc4)c-3cn(Cc3ccc(F)cc3)c2cc1OC | 4 | 0 | 4 | -2 | 6 | /
O=C(CN1C(=O)S/C(=C\c2ccc(F)cc2)C1=O)Nc1cccc(S(=O)(=O)NCc2ccco2)c1 | 5 | -2 | 3 | 27* | -4 | 0
SMILES | ARFGAP1 inhibitor | LEDGF integ inh | CASP6 VEID inh | TDP2 absorb | ASAP1 GAP inh | TDP2 inh conf
COc1ccc(CNC(=O)CCCNC(=O)c2ccc(Cl)cc2)cc1OC | 5 | -5 | / | 33* | -8 | 0
C[C@@H]1CN([C@H](C)CO)C(=O)c2cccc(NC(=O)C3CC3)c2O[C@H]1CN(C)C(=O)Nc1ccc(F)cc1 | / | / | 0 | / | / | /
CCOc1ccc(-n2nnnc2SCC(=O)N2CCOCC2)cc1 | -5 | -1 | / | 4 | -2 | /
O=C(CSc1nnnn1-c1ccccc1)NC(=O)Cc1ccccc1 | -3 | 1 | 0 | 1 | -6 | /
CNC(=O)[C@H]1O[C@@H](n2cnc3c(NCc4cccc(I)c4)nc(Cl)nc32)[C@H](O)[C@@H]1O | 7 | 1 | 0 | 6 | 0 | /
Cc1ccccc1OCC(O)CN1CCN(CC(O)COc2ccccc2C)C(C)C1 (stereo unspecified) | 10 | 2 | -2 | 26* | 2 | 5
CCC(C)N1CC(C(=O)NC2CCCCC2)CC1=O (stereo unspecified) | -3 | 6 | / | 25* | -1 | -5
COc1cc(/C=C2\C(=O)N(CCC#N)N=C2C)ccc1OCC(=O)Nc1ccccc1 | 14 | 9 | / | 84* | -1 | 20
O=C(NCCC(=O)N1CCN(S(=O)(=O)c2ccc(F)cc2)CC1)Nc1ccccc1 | 1 | 7 | -1 | -12 | 2 | /
CCOc1ccc(CN2CCC(C(=O)N3CCN(c4ccccc4F)CC3)CC2)cc1OC | 6 | 8 | / | 34* | 6 | 0
CCOC(=O)c1[nH]c2ccc(OC)cc2c1NC(=S)N1CCN(c2cccc(C)c2C)CC1 | 2 | 1 | -3 | -6 | -12 | /
CC(=O)Nc1cccc(-c2ccnc3c2CC(C)(C(=O)Nc2cccc(C(F)(F)F)c2)O3)c1 (stereo unspecified) | 0 | 2 | 3 | -4 | 6 | /
Cn1c(N)c(C(=O)COC(=O)/C=C/c2ccccc2Cl)c(=O)n(C)c1=O | -10 | 0 | 2 | -9 | 1 | /
Cc1ccc(Nc2nc(N)nc(CN3CCCCCC3)n2)c(C)c1 | 7 | -3 | / | 38* | 0 | -3
CSC1=NC(=O)/C(=C\c2cccc3ccccc23)S1 | -4 | 4 | 3 | 25* | 16 | 0
Cc1cccc(C)c1NC(=O)CN(C)CC(=O)Nc1ccccc1Oc1ccccc1 | -13 | 1 | 0 | 7 | 3 | /
CCCCNc1nnc(Cc2ccc(Cl)cc2)c(=O)[nH]1 | 1 | 1 | -3 | 28* | 7 | 0
O=C1c2ccccc2C(=O)C12OC2c1cccc2ccccc12 (stereo unspecified) | 3 | 11 | 33 | 73* | 24 | 76*
Cc1ccc(S(=O)(=O)/N=C2/NC(=O)/C(=C\c3ccco3)S2)cc1 | -18 | 8 | / | 4 | 18 | /
COc1ccccc1-n1c(SCC(=O)Nc2cccc(C)c2)nc2c(c1=O)SCC2 | -1 | -3 | -1 | -6 | 4 | /
N#Cc1sc2nc(-c3ccccc3)cc(-c3ccco3)c2c1N | -2 | 8 | / | 54* | 9 | 56*
CC(=O)N1c2ccccc2CCc2ccc(N)cc21 | -3 | -2 | -1 | 10 | 3 | /
COC(=O)c1ccc(NC(=S)N2CCN(C)CC2)cc1 | 3 | -2 | -1 | -3 | -5 | /
COc1c2c(cc3c1C(CC(O)Cc1ccccc1)N(C)CC3)OCO2 (stereo unspecified) | -2 | 2 | -9 | 25* | -6 | -2
COc1ccc(OC)c(Nc2nc(NCCO)c3ccccc3n2)c1 | -10 | 1 | 0 | -4 | 10 | /

Screening data: PubChem, several laboratories
